From PubChem
Env fusion inh: inhibitors of HIV-1 Env-driven cell-cell fusion, primary screen, HeLa-JRFL effector, CEM21 target cells, luciferase; inhibition, % at 12.3 µM; 1.1% of 360,000 active; AID 651610, 2012;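 active = mean replicate inhibition score of at least 50 and every replicate individually at or above 50; inconclusive = only one of the two criteria met; inactive = mean below 50 and not all replicates reaching 50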
EWS-Fli inh: EWS/Fli-driven NR0B1 reporter inhibitors, primary screen, A673 cells, NR0B1 luciferase, luminescence, MLPCN library; viability-normalised; inhibition, % at 12.6 µM; 0.67% of 350,000 active; AID 651661, 2012;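 active = mean inhibition of at least 50% after viability correction, with every replicate also passing that limit; inconclusive = mean reaches 50% but only one of two replicates passes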;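 note: firefly luciferase signal divided by Alamar Blue viability fluorescence both relative to DMSO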
FGF22 binding: binders of human FGF22 protein, primary screen, FGF22 synaptogenesis inhibitor project, biophysical, thermal shift, single point; Fibroblast growth factor 22 (Homo sapiens), Q9HCT0; recombinant FGF22 thermal shift, SYPRO orange fluorescence; percent of sucrose octasulfate shift, DMSO zero; activity (Tm shift, normalised), % at 9.99 µM; 1.5% of 340,000 active; AID 651658, 2012;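 active = mean Tm shift, scaled 0 neutral to 100 positive control, at about 1.3% or above, every replicate too, limit read from the data; inconclusive = no clear call, values can overlap the other calls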
Target sequence (Q9HCT0 whole entry, looked up): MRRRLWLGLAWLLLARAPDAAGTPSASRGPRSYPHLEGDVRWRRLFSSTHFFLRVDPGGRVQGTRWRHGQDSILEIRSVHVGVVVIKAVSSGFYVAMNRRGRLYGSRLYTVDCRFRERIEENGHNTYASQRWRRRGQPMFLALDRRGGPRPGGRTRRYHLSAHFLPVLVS
PAX8 inh HTS: inhibitors of PAX8-driven TPO luciferase reporter, primary screen, RMG-I cells, single concentration; inhibition, % at 12.6 µM; 1.2% of 360,000 active; SteadyGlo, 24 h;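 active = mean replicate inhibition at least 60% with every replicate also reaching 60%; inconclusive = only one of the two criteria is met; inactive = mean below 60% and not all replicates reaching 60%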;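 note: luciferase light reporting Pax8 driven TPO promoter activity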
PGC1a acetyl inh: inhibitors of PGC1a acetylation signal, primary screen, cell-based, U2OS, AlphaScreen, inhibitor mode. AlphaScreen anti-acetyl-lysine; with virally co-expressed GCN5 acetyltransferase. 0.17% of 350,000 active. inhibition, % at 15.6 µM. AID 651687, 2012;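 active = every replicate shows inhibition of at least 40%; inconclusive = mean inhibition at least 40% but some replicate below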
FN deposit inh: inhibitors of fibronectin matrix deposition, primary screen, AH1F cells, Alexa488-fibronectin fluorescence, plate reader | AH1F fibroblasts, overnight | inhibition, % at 12.6 µM | 0.086% of 350,000 active | AID 743247, 2014;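 active = mean inhibition across replicates of 30% or more, regardless of how many single replicates reach that level; inconclusive = mean under 30% yet at least half of replicates reach 30%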
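Material: AH1F fibroblasts assembling fluorescent fibronectin matrix; amount: 10000 AH1F cells/well; medium: DMEM, 2% serum; reagent: Alexa488-fibronectin, 24 nM final in well; dosing: single compound dose, delivered by pin transfer; incubation: 1 h adhesion, overnight exposure; detection: fluorescence after three HBSS washes, excitation 485 nm, emission 525 nm; measure: fibronectin deposition inhibition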
Large screens that a line does not name were inactive; [ ] = another dose, or the depositor's remark. Sampled rows, rich in hits. Any-hit rate of the full collection: about 3.1%.

O=CNc1ccc2c3c(cccc13)-c1ccccc1-2	FGF22 binding 45
CC1=CC(C)(C)NC(=S)N1c1ccc(C)cc1	none (no result: Env fusion inh, EWS-Fli inh, FGF22 binding, PAX8 inh HTS, FN deposit inh)
CO[C@H]1CN(C)C(=O)c2ccc(NS(=O)(=O)c3cn(C)cn3)cc2OC[C@@H](C)N(CC2CC2)C[C@@H]1C	none (no result: Env fusion inh)
CCOc1ccc(N(C)S(=O)(=O)c2ccc(C)c(C(=O)OCC(=O)c3c[nH]c4ccccc34)c2)cc1	Env fusion inh 58 (no result: PGC1a acetyl inh)
O=C(C[C@@H]1CC[C@H](NC(=O)NC2CCCCC2)[C@@H](CO)O1)NCc1ccc(Cl)cc1	none
CCN(CC(=O)Nc1c(F)cccc1F)C(=O)c1ccc(N2CCCC2)c([N+](=O)[O-])c1	none (no result: Env fusion inh, PGC1a acetyl inh)
NC(=O)[C@H]1[C@@H]2C(=O)O[C@@H](c3ccccc3)[C@@H](c3ccccc3)N2[C@@H](c2ccc(OCCO)cc2)[C@]12C(=O)Nc1ccc(C#CC3(O)CCCCCC3)cc12	none (no result: FN deposit inh)
COc1ccc(Nc2ccc(C(F)(F)F)cc2[N+](=O)[O-])cn1	Env fusion inh 59.3 (no result: PGC1a acetyl inh, FN deposit inh)
COCC(=O)N1[C@@H](CO)[C@H](c2ccccc2)C12CN(C(=O)c1ccccc1)C2	none (no result: Env fusion inh, FGF22 binding, PAX8 inh HTS, PGC1a acetyl inh)
C[C@H](CO)N1C[C@H](C)[C@H](CN(C)C)Oc2ccc(NC(=O)C3CC3)cc2C1=O	none (no result: EWS-Fli inh)
CCSc1ncc(Cl)c(C(=O)Nc2ccc(S(=O)(=O)Nc3ncccn3)cc2)n1	none
CCn1c(C)nc2cc(C(=O)NN=Cc3ccc([N+](=O)[O-])cc3)ccc21	FN deposit inh 31 (no result: Env fusion inh, PGC1a acetyl inh)
CC(C)(C)OC(=O)COc1cccc(C(=O)CCN2CCOCC2)c1	none (no result: FN deposit inh)
COC(=O)C1(C(=O)OC)C[C@H](c2ccc(OC)cc2)N(Cc2ccccc2OC)[C@@H]1c1cccs1	Env fusion inh 91.9 (no result: PGC1a acetyl inh)
CSc1ncccc1C(=O)OCC(=O)Nc1ccc(C)c(S(=O)(=O)N2CCOCC2)c1	Env fusion inh 76, FGF22 binding 43
O=C(c1ccc(S(=O)(=O)Nc2ccc(F)cc2)cc1)N1CCN(C(=O)c2ccco2)CC1	Env fusion inh 73.2 (no result: EWS-Fli inh, FGF22 binding, PAX8 inh HTS)
COc1cccc(S(=O)(=O)N(C)C[C@@H]2Oc3cc(C4=CCCCC4)ccc3S(=O)(=O)N([C@@H](C)CO)C[C@@H]2C)c1	Env fusion inh 55.0[16.7 µM], PAX8 inh HTS inconclusive (no result: FN deposit inh)
C=CCNc1nc(Nc2ccc([N+](=O)[O-])cc2)nc(OC)n1	none (no result: EWS-Fli inh, FGF22 binding)
CC1=CC(C)(C)NC(=S)N1c1ccc([N+](=O)[O-])cc1	FGF22 binding 43
CCCC(=O)NC(=S)Nc1cccc(C(C)=O)c1	none (no result: Env fusion inh, EWS-Fli inh, FGF22 binding, PAX8 inh HTS, FN deposit inh)
COc1ccc(N2CCN(C(=O)COC(=O)CCc3ccccc3)CC2)cc1	PAX8 inh HTS 76.9
COc1ccc(/C=C2\SC(=S)N(CCCC(=O)N3CCCCC3CCO)C2=O)cc1 (stereo unspecified)	PAX8 inh HTS 74.6 (no result: EWS-Fli inh)
O=C(Nc1ccc2oc(-c3ccncc3)nc2c1)c1ccccc1	none
COc1ccc2ccccc2c1/C=N\NC(=O)c1cccnc1	none
COCC(=O)Nc1ccc2c(c1)C(=O)N(C)C[C@H](OC)[C@H](C)CN(CCc1ccccc1)[C@H](C)CO2	none (no result: FGF22 binding)
COC(=O)C(CC#Cc1ccc2c(c1)[C@]1(C(=O)N2)[C@H](c2ccccc2OCCO)N2[C@H](c3ccccc3)[C@H](c3ccccc3)OC(=O)[C@H]2[C@@H]1C(=O)N1CCN(c2ncccn2)CC1)C(=O)OC	EWS-Fli inh 59.7, PAX8 inh HTS 109.8 (no result: FN deposit inh)
CCCCCCC(=O)Nc1nc(C)c(-c2csc(Nc3cc(OC)ccc3OC)n2)s1	none
Cc1nc(Nc2ccccc2)sc1C(=O)Nc1ccccc1	none (no result: PGC1a acetyl inh)
C[C@H](CO)N1C[C@H](C)[C@@H](CN(C)Cc2ccc(-c3ccccc3)cc2)Oc2ccc(NS(=O)(=O)c3ccc(F)cc3)cc2CC1=O	PAX8 inh HTS 75.6 (no result: FGF22 binding, FN deposit inh)
COc1ccc(/C=C2\SC(=S)N(CCCC(=O)N3CCN(C)CC3)C2=O)cc1	none (no result: PGC1a acetyl inh)
Cc1ccc2nc(SC(C)C(=O)N3CC(C)OC(C)C3)[nH]c2c1 (stereo unspecified)	FGF22 binding 43.0 (no result: PGC1a acetyl inh)
NC(c1csc(NC(=O)Nc2ccc(OC(F)(F)F)cc2)n1)C1CCCCC1 (stereo unspecified)	EWS-Fli inh 54.9
CCOCCC(=O)Nc1ccc2c(c1)c(=O)n(C)n2C/C=C/c1ccccc1	EWS-Fli inh 59.5
COCC(=O)N(C)C[C@H]1Oc2ncc(C#CC(C)(C)O)cc2C(=O)N([C@@H](C)CO)C[C@@H]1C	none (no result: FGF22 binding)
CN(C)S(=O)(=O)c1cccc(C(=O)Nc2ccccc2)c1	FGF22 binding 43
CCCNC(=O)c1cc(C2CCCCN2C(=O)c2ccc3ccccc3c2)on1 (stereo unspecified)	none
CCCCCC(=O)NC(=S)Nc1cccc(C(C)=O)c1	FGF22 binding 44
CN(C)C(=O)CSc1nnc(Cc2ccccc2)n1Cc1ccco1	none (no result: EWS-Fli inh, FGF22 binding, PGC1a acetyl inh)
O=C(C[C@@H]1C=C[C@@H](NC(=O)Nc2ccc3c(c2)OCO3)[C@H](CO)O1)NCc1ccc(F)cc1	Env fusion inh 59[16.7 µM] (no result: FN deposit inh)
O=C(Nc1ccc(-c2nc3ccccc3[nH]2)cc1)C1CCCO1 (stereo unspecified)	FGF22 binding 8.6 (no result: Env fusion inh, PAX8 inh HTS, FN deposit inh)
Cc1ccc(CN2CCC(CNC(=O)Nc3ccccc3F)CC2)cc1	none
CNC(=O)C[C@H]1CC[C@@H]2[C@H](COc3ccc(NC(=O)c4cc(C)on4)cc3C(=O)N2C)O1	none
O=C(NCc1ccc(F)cc1F)[C@@H]1CCCN1C(=O)[C@@H]1CCCN1	PAX8 inh HTS 80 (no result: PGC1a acetyl inh)
CCOC(=O)c1ccc(NC(=O)c2nc(S(=O)(=O)Cc3ccccc3)ncc2Cl)cc1	Env fusion inh inconclusive, FN deposit inh 47.5 (no result: EWS-Fli inh)
CCCn1c(SCC(=O)N2c3ccccc3Sc3ccccc32)nc2c1c(=O)n(C)c(=O)n2C	FN deposit inh active (no result: EWS-Fli inh, FGF22 binding, PAX8 inh HTS, PGC1a acetyl inh)
C[C@H]1CN([C@@H](C)CO)C(=O)CCCn2cc(nn2)CO[C@H]1CN(C)Cc1ccc(C(=O)Nc2ccccc2N)cc1	none (no result: PAX8 inh HTS)
COc1cccc(S(=O)(=O)N2CC[C@@H]3[C@@H](CO)Nc4ccc(-c5ccccc5OC)cc4[C@@H]32)c1	PAX8 inh HTS 80.4 (no result: Env fusion inh)
CO[C@H]1CN(C)C(=O)c2ccc(NC(=O)C3CC3)cc2OC[C@@H](C)NC[C@@H]1C	none (no result: Env fusion inh)
COCCCNC(=O)CCc1nnc2ccc(N3CCC(C)CC3)nn12	none
Cc1c(C(=O)O)oc2ccc(S(=O)(=O)N3CCCC3)cc12	none (no result: EWS-Fli inh)
C[C@H](CO)N1C[C@H](C)[C@H](CN(C)C(=O)Nc2ccc(C(F)(F)F)cc2)OCCCC[C@H](C)Oc2ccc(NS(=O)(=O)c3ccc(Cl)cc3)cc2C1=O	none (no result: FN deposit inh)
CN(C)S(=O)(=O)c1ccc(NC(=O)CN2CCC(Cc3ccccc3)CC2)cc1	FGF22 binding 43.6
Cc1cc(C(=O)COc2ccc(C#N)cc2)c(C)n1CC1CCCO1 (stereo unspecified)	FGF22 binding 43.2 (no result: Env fusion inh)
